# Rows were chosen to be rich in hits. Some 1.7% of all compounds tested hit in one or more screens of this group.
# Cneo AK release – Cryptococcus neoformans cell lysis inducers, primary screen, AK release luminescence, single concentration | lysis activity, % at 15 µM | AID 651654, 2012 | actives 0.2% (n = 360,000) | C. neoformans lysis, adenylate kinase release luminescence, 4 h; normalised: neutral wells 0, clomiphene wells 100;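 active = mean lysis activity across replicates of at least 80%, whatever share of replicates individually reach that level; inactive = mean lysis activity below 80%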
#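 Schedule: static 4 h at 37 °C with compound, 1 h detection; system: C. neoformans cells; benchmarks: Clomiphene as positive control; buffer or medium: fresh YPD medium; measure: luminescence rise reflecting yeast cell lysis; measured by: luminescent adenylate kinase detection reagent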
# CaV13 ICDI inh – Disruptors of the CACNA1D IQ motif to Ca2+-dependent inactivation inhibitor domain association, primary screening, Förster resonance energy transfer in intact living …. HEK cells, CFP/YFP FRET ICDI-IQ, plate reader, 10 min; percent FRET-ratio fall versus neutral wells. inhibition, % at 12.3 µM. actives 0.098% (n = 340,000);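 active = mean replicate inhibition of at least 30% and at least 1% of replicates passing that level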;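 note: 0% = median of the neutral control wells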
# Ecoli rRNA inh – reduced GFP signal of wild-type E. coli, primary screen, bacterial rRNA inhibitor project, GFP/RFP fluorescence, OD600, single point; E. coli WT GFP vs humanized-ribosome RFP mutants, 24 h; hits give low values; DMSO median 0, no signal -100; GFP signal change (wild-type ribosome), % (no concentration beside the values); actives 1.6% (n = 350,000);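 active = significant combined selectivity score with lowered wild-type GFP, culture density cut under 30%, mutant RFP and density less affected; inactive = any of these conditions unmet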
# CFTR F508del cor – F508del CFTR correction, initial screen, CFBE line, single point; CFBE cells, YFP halide quenching; stimulated with forskolin plus potentiator P3; % fluorescence drop versus neutral controls; activity (quench increase), % at 7.58 µM; actives 0.36% (n = 350,000);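 active = mean added fluorescence quench of at least 8% versus neutral control, with both replicates also reaching 8%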;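 note: cells transiently co-express mutant CFTR-F508del with the halide-sensitive YFP; corrector assay measuring rescue of mutant channel to the surface after 24 h compound exposure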
# * marks the source's active call; other numbers are inactive results; . = no result shown.
SMILES,Cneo AK release,CaV13 ICDI inh,Ecoli rRNA inh,CFTR F508del cor
CN(C)C(=O)C[C@@H]1C=C[C@H](NC(=O)C2CCOCC2)[C@H](CO)O1,.,.,2,1
N#C/C(=C\c1ccc(OCc2ccc(Cl)cc2)cc1)C(=O)Nc1cccc(C(=O)O)c1,-1,-7,-27*,-1
Cc1cccn2c(Nc3ccccc3)c(-c3ccccn3)nc12,13,5,-43*,-1
COc1ccccc1N1CCN(/N=C/C=C/c2ccccc2[N+](=O)[O-])CC1,-2,1,-17*,1
COc1cc(OC)c(C(=O)OCC(=O)N(Cc2ccccc2)C(C)(C)C)cc1OC,.,-1,-30*,0
C[C@H](CO)N1C[C@H](C)[C@H](CN(C)Cc2cccnc2)Oc2cc(C#CC3CC3)ccc2S1(=O)=O,-1,.,-3,2
CC(=O)N1[C@@H]2CN(S(C)(=O)=O)C[C@H]1C2c1ccc(-c2ccc(F)cc2)cc1 (stereo partly drawn),.,.,-3,.
CCN(Cc1ccccc1)c1ccc(/C=N/NS(=O)(=O)c2ccc(C)c([N+](=O)[O-])c2)cc1,.,-15,-34*,.
COc1ccc(-c2noc(CSc3nnc(-c4ccccc4)n3C)n2)cc1,0,-4,-22*,-4
CN(C)c1ccc(C2C3CCCc4ccccc4C3=NN2C)cc1 (stereo not drawn),.,-5,-27*,.
CCCc1nnc(NC(=S)Nc2ccccc2)s1,.,-6,18,5
NC(=O)c1snnc1-c1ccccc1,-4,-21,-1,2
O=C1[C@H](Cc2ccccc2)CCn2cc(nn2)COCC2CCCN12 (stereo partly drawn),3,.,2,.
CCOc1ccc(-c2onc(C(F)(F)F)c2-c2cscn2)c(O)c1,0,-6,-43*,1
COc1ccccc1C(=O)Nc1nc2ccccc2s1,-5,-4,1,1
COc1ccc(S(=O)(=O)N2c3ccccc3OCC2C)cc1 (stereo not drawn),.,-1,-41,-3
Nn1c(=S)[nH]c2sc3c(c2c1=O)CCCC3,.,-5,-21*,.
CCN(CC)S(=O)(=O)c1ccc(NC(=O)C2CC(=O)N(c3ccc4c(c3)OCCO4)C2)cc1 (stereo not drawn),0,-6,14,15*
Cc1sc2ncn(CC(=O)Nc3cccc(S(N)(=O)=O)c3)c(=O)c2c1-c1ccccc1,3,-2,-29*,1
COc1ccc(C#Cc2cnc3c(c2)C(=O)N([C@@H](C)CO)C[C@H](C)[C@H](CN(C)C(=O)c2ccccc2F)O3)cc1,41,.,3,-4
CC(C)C(=O)N(c1ccc2oc(=O)sc2c1)S(=O)(=O)c1ccccc1,4,-7,18,6
Cc1ccc2nc(SCC(=O)c3ccc4c(c3)OCO4)[nH]c2c1,0,.,-23*,.
CC=Cc1ccc2n(c1=O)C[C@@H]1[C@@H](CO)[C@H](C(=O)NCCc3cn(C)cn3)[C@H]2N1C(=O)C1CCCC1 (mixture of isomers),0,.,2,-6
O=C(Nc1nc(-c2ccccc2)ns1)c1cccs1,20,-7,-38*,-1
O=C(C=C=Nc1ccccc1)C(=O)N=C=Cc1ccccc1,-2,-27,-31*,-7
CC(OC(=O)CCCC(=O)Nc1ccc(F)cc1)C(=O)c1ccccc1 (stereo not drawn),1,-3,-3,9.4*
O/N=C/c1ccc2cccc(OCc3ccccc3)c2n1,1,-12,-29*,4
CCCn1c(=N)n(CC(=O)C(C)(C)C)c2ccccc21,8,-2,.,.
CO[C@H]1CN(C)C(=O)c2cc(NC(=O)C3CCC3)ccc2OC[C@H](C)NC[C@H]1C,2,.,1,0
C[C@H]1CN([C@@H](C)CO)C(=O)c2c(c3ccccc3n2C)-c2ccccc2CO[C@@H]1CN(C)S(=O)(=O)c1ccc(Cl)cc1,-3,.,2,-10

# Source: PubChem BioAssay (Broad Institute)
